Laboratory results as given in PMC7657097 (Medical Mycology, 2020).
≈ marks a conversion by molar mass, not a printed value. Read-outs that look alike come from different tables or passages of the source.

How the values were obtained:
[1] = system: A. fumigatus; details: EUCAST, ref [27], cited from earlier work
[2] = system: A. fumigatus; test: Metabolic assay; assay type: cell-based, Aspergillus fumigatus; details: for inhibition of metabolic activity: A. fumigatus strains Af293, CEA10 and DTO342-B2, 1 μM peptide, initial experiments, results not shown
Procedure, shortened: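 A. fumigatus grown 4 days on PDA at 37°C; conidia scraped into saline with 0.002% Tween 20 and counted by haemocytometer. Each well held 5 × 10³ conidia, glucose (final 2%), resazurin and water-diluted peptide. Controls lacked peptide or cells; edge wells held water. Absorbance at 570 nm, corrected for the no-cell control, read repeatedly. Initial strain set tested in duplicate.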

[3] = system: primary human nasal epithelial cells; test: Cytotoxicity test; assay type: cell-based; details: 5 μM peptide, 3 hours at 37°C, WST-1
Procedure, shortened: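 Primary human nasal epithelial cells were grown to confluency in bronchial epithelial cell medium. Cells were exposed to peptide, then washed three times with PBS. Viability was measured colorimetrically with WST-1 (10% v/v in cell medium). Controls were no peptide (100% viability) and 70% ethanol (total loss of viability). Runs were in triplicate, and treated wells were compared with no-peptide wells by two-tailed paired Student t test.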

CCC(C)n1ncn(-c2ccc(N3CCN(c4ccc(OCC5COC(Cn6cncn6)(c6ccc(Cl)cc6Cl)O5)cc4)CC3)cc2)c1=O (stereo not drawn) [ITC, itraconazole]
MIC ([1]; A. fumigatus DTO 326-I1): Human patient from hematology; Resistant to ITC (>16), POS (1), Intermediate for VRC (2) mg/l
MIC ([1]; A. fumigatus DTO 327-A8): Human ICU patient; Resistant to ITC (>16), POS (0.25), VRC (>16) mg/l

C[C@@H](c1ncncc1F)[C@](O)(Cn1cncn1)c1ccc(F)cc1F [VRC, voriconazole]
MIC ([1]; A. fumigatus DTO 326-I1): 2 µg/mL (≈ 5.73 µM)
MIC ([1]; A. fumigatus DTO 327-A8): Human ICU patient; Resistant to ITC (>16), POS (0.25), VRC (>16) mg/l

LLGDFFRKSKEKIGKEFKRIVQRIKDFLRNLVPRTES-NH2 [LL-37]
concentration at which metabolic activity is inhibited ([2]; azole-resistant A. fumigatus strains DTO 327-A8 and 326-I1, tested at 1 and 5 μM, 0.125×MM, 105 μM resazurin, 37°C, 27 h, two experiments): did not inhibit metabolic activity

APKAMRRWVQRWIRRWRPKVLQKNNYL-NH2 [CR183]
inhibition of metabolic activity [2]: inhibited the metabolic activity strongly

CCO [EtOH, ethanol]
cell viability, Average (%) ([3]; no peptide = 100% viability, in triplo): 17.5%
cytotoxic effect vs no peptide ([3]; two-tailed paired Student t test): increased cytotoxic activity

RRWVQRWIRRWRKVAAARRWVQRWIRRWRPKV-NH2 [CR173]
inhibition of metabolic activity [2]: inhibited the metabolic activity strongly
